From the M2OR odorant receptor database

Assays:
Settings in all cases: stereoisomer not certain
UniProt Q8VGC6 = target: T1, UniProt Q8VGC6
T1 sequence (whole entry): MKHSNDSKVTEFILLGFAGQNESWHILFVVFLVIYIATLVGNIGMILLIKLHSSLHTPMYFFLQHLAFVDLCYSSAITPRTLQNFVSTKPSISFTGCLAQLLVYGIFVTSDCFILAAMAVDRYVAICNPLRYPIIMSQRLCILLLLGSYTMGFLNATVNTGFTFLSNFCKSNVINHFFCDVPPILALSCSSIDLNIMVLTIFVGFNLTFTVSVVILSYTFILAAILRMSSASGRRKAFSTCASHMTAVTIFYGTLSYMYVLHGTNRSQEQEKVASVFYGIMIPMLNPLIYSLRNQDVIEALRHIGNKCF
Procedure, shortened: (§1)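 Assay methods differ from source to source, frequently being transient luciferase assays in mammalian cell lines. For each receptor–molecule pair, the label responsive (active) applies when the original authors judged the measured signal statistically different from baseline, and non-responsive (inactive) applies otherwise.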

UniProt Q8VGD7 = target: T2, UniProt Q8VGD7
T2 sequence (whole entry): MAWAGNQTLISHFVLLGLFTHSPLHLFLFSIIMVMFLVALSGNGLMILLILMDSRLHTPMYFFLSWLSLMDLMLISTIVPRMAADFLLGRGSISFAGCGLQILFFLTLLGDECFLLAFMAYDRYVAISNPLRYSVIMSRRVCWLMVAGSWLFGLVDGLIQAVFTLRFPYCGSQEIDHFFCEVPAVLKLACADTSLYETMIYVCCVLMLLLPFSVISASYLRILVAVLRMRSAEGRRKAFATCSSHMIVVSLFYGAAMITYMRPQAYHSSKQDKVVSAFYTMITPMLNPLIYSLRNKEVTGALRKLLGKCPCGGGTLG
Procedure, shortened: as §1

UniProt Q8VGH1 = target: T3, UniProt Q8VGH1
T3 sequence (whole entry): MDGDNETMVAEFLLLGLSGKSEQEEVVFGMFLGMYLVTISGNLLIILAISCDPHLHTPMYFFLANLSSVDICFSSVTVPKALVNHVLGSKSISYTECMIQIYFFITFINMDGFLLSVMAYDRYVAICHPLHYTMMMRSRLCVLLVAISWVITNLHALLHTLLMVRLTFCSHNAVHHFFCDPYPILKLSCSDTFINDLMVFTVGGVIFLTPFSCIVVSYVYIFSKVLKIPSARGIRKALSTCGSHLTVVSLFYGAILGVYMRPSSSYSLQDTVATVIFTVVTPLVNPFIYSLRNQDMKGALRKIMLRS
Procedure, shortened: as §1

UniProt Q8VGJ1 = target: T4, UniProt Q8VGJ1
T4 sequence (whole entry): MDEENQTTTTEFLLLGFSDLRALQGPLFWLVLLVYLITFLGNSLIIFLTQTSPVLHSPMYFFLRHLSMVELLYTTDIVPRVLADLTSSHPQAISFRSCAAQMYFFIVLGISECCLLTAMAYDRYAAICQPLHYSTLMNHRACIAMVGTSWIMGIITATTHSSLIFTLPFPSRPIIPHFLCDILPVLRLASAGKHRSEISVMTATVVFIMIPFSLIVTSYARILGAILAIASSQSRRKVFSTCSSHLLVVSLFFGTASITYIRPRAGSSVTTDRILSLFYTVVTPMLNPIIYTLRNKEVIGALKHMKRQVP
Procedure, shortened: as §1

UniProt Q8VGJ3 = target: T5, UniProt Q8VGJ3
T5 sequence (whole entry): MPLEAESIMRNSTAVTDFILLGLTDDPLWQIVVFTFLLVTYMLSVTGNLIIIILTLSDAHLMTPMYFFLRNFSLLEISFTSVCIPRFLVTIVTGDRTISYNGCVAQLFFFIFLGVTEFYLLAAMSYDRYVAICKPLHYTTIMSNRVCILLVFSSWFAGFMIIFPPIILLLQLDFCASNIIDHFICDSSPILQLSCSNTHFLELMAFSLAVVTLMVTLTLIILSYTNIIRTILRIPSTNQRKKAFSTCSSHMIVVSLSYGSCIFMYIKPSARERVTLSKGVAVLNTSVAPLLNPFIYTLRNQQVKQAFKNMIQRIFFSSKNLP
Procedure, shortened: as §1

UniProt Q8VGJ5 = target: T6, UniProt Q8VGJ5
T6 sequence (whole entry): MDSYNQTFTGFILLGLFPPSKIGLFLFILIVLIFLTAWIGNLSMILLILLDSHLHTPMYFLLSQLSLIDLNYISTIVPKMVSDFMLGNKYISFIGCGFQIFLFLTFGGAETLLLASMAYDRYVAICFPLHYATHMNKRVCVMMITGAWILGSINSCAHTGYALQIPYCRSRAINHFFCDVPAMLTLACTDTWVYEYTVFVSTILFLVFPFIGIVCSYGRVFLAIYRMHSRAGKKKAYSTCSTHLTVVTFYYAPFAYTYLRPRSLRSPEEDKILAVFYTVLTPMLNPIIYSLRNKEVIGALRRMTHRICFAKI
Procedure, shortened: as §1

UniProt Q8VGL0 = target: T7, UniProt Q8VGL0
T7 sequence (whole entry): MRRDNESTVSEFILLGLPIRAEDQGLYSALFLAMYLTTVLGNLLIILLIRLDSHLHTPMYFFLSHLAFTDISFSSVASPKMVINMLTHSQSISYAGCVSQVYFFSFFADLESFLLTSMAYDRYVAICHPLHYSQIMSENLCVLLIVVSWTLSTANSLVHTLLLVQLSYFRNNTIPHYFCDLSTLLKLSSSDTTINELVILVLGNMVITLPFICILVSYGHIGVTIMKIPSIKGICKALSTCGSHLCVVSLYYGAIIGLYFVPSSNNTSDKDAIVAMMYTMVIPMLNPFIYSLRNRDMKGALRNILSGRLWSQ
Procedure, shortened: as §1

UniProt Q8VGL7 = target: T8, UniProt Q8VGL7
T8 sequence (whole entry): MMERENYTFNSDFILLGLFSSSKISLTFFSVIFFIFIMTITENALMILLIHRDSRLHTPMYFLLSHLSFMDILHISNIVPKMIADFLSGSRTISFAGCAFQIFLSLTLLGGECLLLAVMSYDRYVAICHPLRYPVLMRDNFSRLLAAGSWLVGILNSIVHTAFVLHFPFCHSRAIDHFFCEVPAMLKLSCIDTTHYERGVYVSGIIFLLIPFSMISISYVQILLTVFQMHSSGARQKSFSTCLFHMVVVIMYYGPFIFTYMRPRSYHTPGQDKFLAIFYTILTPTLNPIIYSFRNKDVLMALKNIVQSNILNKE
Procedure, shortened: as §1

UniProt Q8VGM2 = target: T9, UniProt Q8VGM2
T9 sequence (whole entry): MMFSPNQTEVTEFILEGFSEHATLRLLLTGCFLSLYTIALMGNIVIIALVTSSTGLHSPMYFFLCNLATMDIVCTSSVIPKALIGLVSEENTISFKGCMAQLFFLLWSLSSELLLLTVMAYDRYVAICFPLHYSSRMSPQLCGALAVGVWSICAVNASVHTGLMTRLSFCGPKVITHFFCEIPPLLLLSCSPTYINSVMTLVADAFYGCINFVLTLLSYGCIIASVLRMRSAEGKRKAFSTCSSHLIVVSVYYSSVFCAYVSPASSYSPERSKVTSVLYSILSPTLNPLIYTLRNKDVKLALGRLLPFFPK
Procedure, shortened: as §1

UniProt Q8VGP6 = target: T10, UniProt Q8VGP6
T10 sequence (whole entry): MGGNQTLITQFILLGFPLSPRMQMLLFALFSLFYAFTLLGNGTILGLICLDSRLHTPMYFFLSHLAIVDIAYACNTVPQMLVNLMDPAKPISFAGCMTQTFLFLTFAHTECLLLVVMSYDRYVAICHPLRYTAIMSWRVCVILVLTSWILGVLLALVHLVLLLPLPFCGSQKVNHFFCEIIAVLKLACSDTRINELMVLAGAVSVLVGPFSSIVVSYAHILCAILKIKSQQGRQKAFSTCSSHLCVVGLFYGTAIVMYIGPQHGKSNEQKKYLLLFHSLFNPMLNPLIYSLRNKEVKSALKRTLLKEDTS
Procedure, shortened: as §1

UniProt Q8VGQ3 = target: T11, UniProt Q8VGQ3
T11 sequence (whole entry): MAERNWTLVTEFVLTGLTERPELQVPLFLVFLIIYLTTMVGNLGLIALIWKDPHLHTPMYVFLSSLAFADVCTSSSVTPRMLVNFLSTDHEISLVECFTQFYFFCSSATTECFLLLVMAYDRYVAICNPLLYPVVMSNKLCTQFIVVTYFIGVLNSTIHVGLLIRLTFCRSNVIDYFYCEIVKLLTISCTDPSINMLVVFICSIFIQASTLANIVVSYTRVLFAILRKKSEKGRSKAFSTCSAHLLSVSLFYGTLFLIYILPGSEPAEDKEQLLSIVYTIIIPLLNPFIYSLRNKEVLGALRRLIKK
Procedure, shortened: as §1

UniProt Q8VGT4 = target: T12, UniProt Q8VGT4
T12 sequence (whole entry): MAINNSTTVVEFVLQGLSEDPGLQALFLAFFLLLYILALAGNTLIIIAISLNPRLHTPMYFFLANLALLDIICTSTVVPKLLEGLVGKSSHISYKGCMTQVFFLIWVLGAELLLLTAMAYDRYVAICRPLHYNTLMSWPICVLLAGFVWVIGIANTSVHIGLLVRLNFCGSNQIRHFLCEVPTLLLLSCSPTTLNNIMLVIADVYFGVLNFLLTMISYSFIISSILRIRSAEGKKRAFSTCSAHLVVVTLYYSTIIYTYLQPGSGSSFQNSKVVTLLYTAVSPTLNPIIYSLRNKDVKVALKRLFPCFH
Procedure, shortened: as §1

UniProt Q8VGU3 = target: T13, UniProt Q8VGU3
T13 sequence (whole entry): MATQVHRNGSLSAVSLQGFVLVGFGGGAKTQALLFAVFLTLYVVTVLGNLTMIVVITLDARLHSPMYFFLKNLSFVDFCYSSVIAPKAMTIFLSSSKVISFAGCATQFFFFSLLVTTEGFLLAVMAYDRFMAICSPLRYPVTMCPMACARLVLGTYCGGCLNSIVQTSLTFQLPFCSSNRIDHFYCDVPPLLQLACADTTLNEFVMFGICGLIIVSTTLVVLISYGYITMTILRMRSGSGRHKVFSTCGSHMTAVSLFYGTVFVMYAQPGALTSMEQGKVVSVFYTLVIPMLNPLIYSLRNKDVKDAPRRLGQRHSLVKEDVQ
Procedure, shortened: as §1

UniProt Q8VGV1 = target: T14, UniProt Q8VGV1
T14 sequence (whole entry): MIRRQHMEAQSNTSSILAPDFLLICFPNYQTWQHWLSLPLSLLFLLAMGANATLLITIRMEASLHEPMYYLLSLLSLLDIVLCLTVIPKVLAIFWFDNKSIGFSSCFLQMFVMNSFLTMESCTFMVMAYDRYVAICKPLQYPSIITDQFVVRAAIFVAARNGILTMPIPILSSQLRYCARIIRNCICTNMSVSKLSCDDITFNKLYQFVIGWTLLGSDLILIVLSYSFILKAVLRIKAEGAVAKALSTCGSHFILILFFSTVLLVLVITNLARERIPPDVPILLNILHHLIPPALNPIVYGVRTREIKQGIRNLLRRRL
Procedure, shortened: as §1

UniProt Q8VGV7 = target: T15, UniProt Q8VGV7
T15 sequence (whole entry): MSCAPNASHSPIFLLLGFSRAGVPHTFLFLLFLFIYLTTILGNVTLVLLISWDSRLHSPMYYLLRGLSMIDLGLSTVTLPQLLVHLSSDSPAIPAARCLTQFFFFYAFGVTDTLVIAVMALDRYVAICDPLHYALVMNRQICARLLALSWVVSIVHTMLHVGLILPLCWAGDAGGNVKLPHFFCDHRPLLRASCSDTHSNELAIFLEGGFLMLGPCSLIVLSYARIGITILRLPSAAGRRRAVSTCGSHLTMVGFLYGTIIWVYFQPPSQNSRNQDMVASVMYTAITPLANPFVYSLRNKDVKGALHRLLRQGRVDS
Procedure, shortened: as §1

UniProt Q8VGX3 = target: T16, UniProt Q8VGX3
T16 sequence (whole entry): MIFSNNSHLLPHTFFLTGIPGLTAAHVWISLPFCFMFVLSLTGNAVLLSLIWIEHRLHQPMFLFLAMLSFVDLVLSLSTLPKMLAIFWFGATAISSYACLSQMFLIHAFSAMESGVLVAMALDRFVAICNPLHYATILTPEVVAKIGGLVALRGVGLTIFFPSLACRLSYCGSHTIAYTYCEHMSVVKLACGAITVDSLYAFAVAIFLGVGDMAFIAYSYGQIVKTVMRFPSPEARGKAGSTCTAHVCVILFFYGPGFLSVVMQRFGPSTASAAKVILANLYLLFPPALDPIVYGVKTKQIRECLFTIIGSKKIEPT
Procedure, shortened: as §1

UniProt Q8VGX5 = target: T17, UniProt Q8VGX5
T17 sequence (whole entry): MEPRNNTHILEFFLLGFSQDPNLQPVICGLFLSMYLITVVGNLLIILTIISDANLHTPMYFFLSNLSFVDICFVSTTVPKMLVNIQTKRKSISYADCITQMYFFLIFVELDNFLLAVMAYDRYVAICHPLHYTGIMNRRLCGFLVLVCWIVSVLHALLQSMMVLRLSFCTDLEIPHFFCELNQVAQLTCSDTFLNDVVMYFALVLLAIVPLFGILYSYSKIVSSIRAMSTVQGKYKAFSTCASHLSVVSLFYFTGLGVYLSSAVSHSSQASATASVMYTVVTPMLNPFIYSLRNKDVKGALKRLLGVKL
Procedure, shortened: as §1

Row | SMILES | odorant receptor agonist call (UniProt Q8VGC6) | odorant receptor agonist call (UniProt Q8VGD7) | odorant receptor agonist call (UniProt Q8VGH1) | odorant receptor agonist call (UniProt Q8VGJ1) | odorant receptor agonist call (UniProt Q8VGJ3) | odorant receptor agonist call (UniProt Q8VGJ5) | odorant receptor agonist call (UniProt Q8VGL0) | odorant receptor agonist call (UniProt Q8VGL7) | odorant receptor agonist call (UniProt Q8VGM2) | odorant receptor agonist call (UniProt Q8VGP6) | odorant receptor agonist call (UniProt Q8VGQ3) | odorant receptor agonist call (UniProt Q8VGT4) | odorant receptor agonist call (UniProt Q8VGU3) | odorant receptor agonist call (UniProt Q8VGV1) | odorant receptor agonist call (UniProt Q8VGV7) | odorant receptor agonist call (UniProt Q8VGX3) | odorant receptor agonist call (UniProt Q8VGX5)
1 | CCCCCCC(C)=O | active | inactive | inactive | inactive | inactive | active | inactive | inactive | inactive | inactive | inactive | inactive | inactive | inactive | inactive | inactive | inactive
2 | CCCCCOC(=O)CCCCC | inactive | inactive | inactive | inactive | inactive | inactive | inactive | inactive | inactive | inactive | inactive | inactive | inactive | inactive | inactive | inactive | inactive
